# High-throughput results: PubChem BioAssay, Johns Hopkins Ion Channel Center
# KCNK3 block: human KCNK3 channel inhibition, primary screen; O14649; CHO-KCNK3 thallium flux, FluxOR fluorescence; hits give low values; B-score at 10 µM; 340,000 tested, 0.84% active;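 active = B-score under library mean minus 4 SD, starting fluorescence ratio at most library mean plus 5 SD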;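 note: more negative B-score means stronger inhibition of thallium flux through KCNK3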
# Target sequence (O14649 whole entry, looked up): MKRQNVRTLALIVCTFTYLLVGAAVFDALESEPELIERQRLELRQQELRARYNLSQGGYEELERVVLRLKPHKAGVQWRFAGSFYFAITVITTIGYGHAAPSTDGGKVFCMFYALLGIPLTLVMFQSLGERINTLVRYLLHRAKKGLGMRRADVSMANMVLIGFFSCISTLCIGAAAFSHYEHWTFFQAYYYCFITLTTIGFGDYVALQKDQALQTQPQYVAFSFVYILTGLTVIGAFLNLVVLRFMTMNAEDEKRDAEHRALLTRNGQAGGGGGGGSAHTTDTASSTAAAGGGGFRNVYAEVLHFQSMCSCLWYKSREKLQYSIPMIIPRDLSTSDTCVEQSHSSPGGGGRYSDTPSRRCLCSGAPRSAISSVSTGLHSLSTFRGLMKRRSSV
# KCNQ1 block: blocks the human KCNQ1 potassium channel | P51787 | CHO-K1 KCNQ1, FluxOR thallium flux fluorescence; hits give high values | B-score at 10 µM | 310,000 tested, 1.3% active | AID 2642;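 active = compounds whose thallium flux B-score, printed positive for inhibition, exceeds three library SD while starting fluorescence stays within three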;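 note: channel opened by potassium depolarization with thallium stimulus after 20 min compound exposure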
# hERG rescue: shields human hERG channel from block by proarrhythmic agents | CHO-hERG, FluxOR thallium flux, dofetilide IC70 present | activation (rescue from dofetilide block), less the hit threshold, % at 10 µM | 310,000 tested, 0.51% active;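 active = activation above the mean of controls blocked by dofetilide plus 5 SD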;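 note: thallium influx through hERG after potassium depolarization seen as dye fluorescence rise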
# Kir21 inh: blocks the mouse Kir2.1 inward-rectifier potassium channel; HEK293-Kir2.1, FluxOR thallium flux fluorescence; hits give low values; B-score at 10 µM; 310,000 tested, 0.85% active; AID 1672;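 active = fluorescence ratio B-score at or below minus 3 SD of library scores, with starting-brightness B-score within 2 SD, cut at about -4.2 in these data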;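 note: channel flux triggered by added potassium and thallium sulfate stimulus; B-score of peak minus minimum fluorescence over baseline after thallium stimulus; more negative B-score means stronger Kir2.1 block with less thallium influx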
# KCNQ1 pot: potentiates or activates the human KCNQ1 potassium channel. 310,000 tested, 0.35% active. CHO-K1 KCNQ1, thallium flux FluxOR fluorescence; hits give high values. B-score at 10 µM. P51787;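 active = fluorescence ratio B-score, a plate-corrected score, at least three library SD, with initial intensity B-score within 5 SD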
#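 assay system = KCNQ1-transfected CHO-K1 cells | medium = assay buffer with matched DMSO | probe or stimulus = depolarizing K+/Tl+ stimulus, K2SO4 and Tl2SO4 each 12.5 mM in 5x stock | dosing = single dose | incubation = dye 90 min, compound 20 min, room temperature | detection = kinetic FluxOR fluorescence, 10 s baseline plus 110 s post-stimulus | evaluation = ratio B score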
# KCNK9 inh: human KCNK9 channel inhibition; Q9NPC2; HEK293 KCNK9, FluxOR thallium flux fluorescence; hits give low values; B-score at 10 µM; 310,000 tested, 1.2% active;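 active = ratio B-score over 3 SD below the library mean, with starting fluorescence within 5 SD of its mean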;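 note: negative B-score means less thallium flux so channel inhibition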
# * hit, by the source's call; i = inactive; nt = no result given. Shown are actives, neighbours in structure and some others; about 3.8% of the full set was active somewhere.
SMILES,KCNK3 block,KCNQ1 block,hERG rescue,Kir21 inh,KCNQ1 pot,KCNK9 inh
Cc1noc(C)c1COc1ccc(C(=O)N2CCN(c3ccccc3O)CC2)cc1,i,nt,nt,nt,nt,nt
CCOC(=O)/C(=C\C=C\c1ccccc1)NC(=O)c1ccccc1,i,i,-8.0,-0.71,i,i
CCC(C(=O)NCCc1ccccc1OC)n1nc(C)c2c(C)n(-c3ccccc3)nc2c1=O (centres undefined),i,i,-12.1,-0.98,i,i
Cc1cc(SCC(=O)NCCCN2CCCC2=O)nc2ccccc12,i,nt,nt,nt,nt,nt
C[C@@H]1CCC2[C@](C)(CO)[C@@H](O)CC[C@]2(C)[C@@]12C[C@](CO)(CC(=O)O)CO2 (some centres undefined),i,i,-2.3,0.88,i,i
C/C(=N\N=C(N)N)c1ccc(Cl)cc1Cl,i,i,-8.6,-7.15*,i,i
Cn1cnnc1SCc1ccc(C(=O)N/N=C(/CCC(=O)O)c2ccc(C(C)(C)C)cc2)cc1,i,nt,nt,nt,nt,nt
Cc1ccc(S(=O)(=O)Nc2ccc3c(c2)C(=O)N([C@H](C)CO)C[C@H](C)[C@@H](CN(C)Cc2ccccc2)O3)cc1,-10.5*,nt,nt,nt,nt,nt
COc1ccc(C=NNc2ccc([N+](=O)[O-])cn2)cc1,i,nt,nt,nt,nt,nt
CC[n+]1c(/C=C2/C=C(C)CC(C)C2)sc2ccccc21 (centres undefined),i,6*,-27.1,1.53,i,i
Cc1sc(N2CCN(S(=O)(=O)c3ccc4c(c3)NC(=O)CO4)CC2)nc1-c1ccccc1,i,i,-7.1,1.02,i,i
CC1CCCCN1C(=O)c1ccc(C(=O)c2ccccc2)cc1 (centres undefined),i,nt,nt,nt,nt,nt
Cc1ccc2cc(C)c3nnc(SCC(=O)c4cccs4)n3c2c1C,i,i,-8.1,-5.11*,i,i
Cc1ccc(C(C)C)c(OCC(=O)Nc2ccccc2N2CCN(C)CC2)c1,i,i,-10.3,-5.11*,i,i
NC(=O)c1ccccc1NC(=O)CN1CCOCC1,i,i,-9.7,-1.78,i,i
O=C(O)C(Cc1ccccc1)N1C(=O)/C(=C/c2cccnc2)SC1=S (centres undefined),i,i,-7.8,-0.04,i,i
COc1ccc(-c2csc(NC(=S)NC(=O)c3cc4ccccc4o3)n2)cc1Br,i,i,-0.3,1.18,i,i
Cc1nc(N)nc(N)c1CCCc1ccc(Cl)c(Cl)c1,i,i,-14.0,-7.81*,i,i
NC(=O)c1ccccc1NC(=O)N1CCOCC1,i,i,1.9,-1.12,9*,i
COc1ccccc1C(=O)O/N=C(\N)c1ccccc1Cl,i,i,-7.1,0.69,i,i
Cc1[nH]c2ccccc2c1CCN(Cc1cccnc1)C(=S)Nc1cccc(F)c1,i,i,-26.4,-1.13,i,-7.55*
COc1ccc(/C=C(/C(=O)c2cccs2)N2C=CC=CC2=C(C#N)C#N)cc1,i,11*,-29.4,-3.61,i,i
CC(SCC(=O)Nc1ccc(F)cc1)c1nc2ccccc2c(=O)[nH]1 (centres undefined),i,i,-8.6,-0.09,i,i
COc1ccc(-c2cc(C(=O)N3CCN(C(c4ccccc4)c4ccccc4)CC3)no2)cc1OC,i,i,-10.2,0.83,i,i
Cc1ccc(OCCSc2nc(NC(C)C)nc(NC(C)C)n2)cc1,i,6*,-15.9,0.18,i,i
SMILES,KCNK3 block,KCNQ1 block,hERG rescue,Kir21 inh,KCNQ1 pot,KCNK9 inh
NC(=O)c1cc([N+](=O)[O-])ccc1Nc1ccccc1,i,nt,nt,nt,nt,nt
CC(C)C(O)(C#CCN1CCCCCC1)c1ccccc1 (centres undefined),i,i,-5.1,-1.8,i,i
O=c1oc(-c2ccccc2)cc(Cl)c1Cl,i,6*,-24.3,-0.84,i,i
O=C(NNC(=O)c1ccc(O)cc1O)c1ccc(Cl)cc1,i,6*,-12.4,0.05,i,i
CC(=O)NC(c1ccccc1)c1nc2ccccc2[nH]1 (centres undefined),-10.7*,i,-10.8,-0.38,i,i
CCc1ccc(CN(C)C(=O)c2cc(=O)c3ccccc3o2)cc1,i,i,-13.6,0.31,i,i
COc1ccc(-c2csc3ncnc(N4CCN(C(=O)c5ccco5)CC4)c23)cc1,i,i,-22.9,0.9,i,i
Cc1cc(NS(=O)(=O)c2ccccc2)c(C)c(Cl)c1O,i,i,-16.0,-5.81*,i,i
O=C(COC(=O)c1cc(=O)[nH]c(=O)[nH]1)Nc1cccc(Cl)c1,i,nt,nt,nt,nt,nt
CC(=O)N1CCN(c2ccccc2NC(=O)COc2cc(C)ccc2C(C)C)CC1,i,6*,-23.8,-3.19,i,i
CCOc1ccc(N(C)c2ccc(/C=C3/SC(=S)NC3=O)cc2)cc1,i,i,-3.8,-2.26,i,i
C/C(=C\C(=O)c1ccccc1)NNC(=O)c1ccc(Cl)cc1,i,i,6.5*,0.15,i,i
CCc1ccc(C2=CC(c3cc(Br)ccc3F)n3ncnc3N2)cc1 (centres undefined),-8.89*,nt,nt,nt,nt,nt
COc1cc(/C=C/C(=O)OC(C)C(=O)NC2CCCCC2C)cc(Cl)c1OC (centres undefined),i,i,-14.0,0.05,i,i
COc1ccc(C)cc1NCc1cccc(OC)c1OC,i,i,-5.7,0.05,i,i
CCc1ccccc1NC(=O)N1C2CCCC1CC(NC(C)=O)C2 (centres undefined),i,i,6.0*,-0.43,i,i
CCOc1cc(C)c(Cl)cc1S(=O)(=O)N1CCCC1,i,i,-9.9,-5.55*,i,i
COc1cccc(NC(=S)NCCC(c2ccccc2)c2ccccc2)c1,i,10*,-9.6,-0.59,i,i
Cc1cc(N(C)C(=O)c2ccc3c(c2)S(=O)(=O)c2cc(Cl)ccc2C3=O)c(C(F)(F)F)o1,i,nt,nt,nt,nt,nt
O=[N+]([O-])c1ccccc1/C=N/N1CCN(c2ccc(Cl)cc2)CC1,i,i,-8.4,2.25,i,-7.66*
CCc1ccc2c(c1)c(N=NC1=NC(=O)CS1)c(O)n2C,i,i,0.8,0.94,13*,i
CCOc1ccc(Nc2ccnc3cc(Cl)ccc23)cc1,i,i,-16.6,0.53,i,i
O=[N+]([O-])c1ccccc1/C=N\N1CCN(c2ccccc2)CC1,i,i,-13.9,0.1,i,i
O=C(N/N=C/c1ccc(Cl)cc1)c1cc(-c2cccnc2)nc2ccccc12,i,i,-4.5,0.26,i,i
